Data set [1] in a line: Toxicity in Swiss mouse infected with Plasmodium berghei ANKA assessed as change in body weight at 50 mg/kg, ip administered once daily for 5 days measured on 11 days post infection (reference value: 81%). The class given is organism-based. The following applies: in vivo, 264 h.
Data set [2] is described as follows: Toxicity in Swiss mouse infected with Plasmodium berghei ANKA assessed as change in body weight at 50 mg/kg, ip administered once daily for 5 days measured on 4 days post infection (reference value: 100%). To be noted: in vivo, 96 h. The class given is organism-based.
A short description of data set [3]: Toxicity in Swiss mouse infected with Plasmodium berghei ANKA assessed as change in body weight at 50 mg/kg, ip administered once daily for 5 days measured on 7 days post infection (reference value: 89%). The class given is organism-based. The following applies: in vivo, 168 h.
Data set [4] relates to Plasmodium berghei. The data set is described as follows: Antimalarial activity against Plasmodium berghei ANKA infected in Swiss mouse assessed as mean survival days at 50 mg/kg, ip administered once daily for 5 days (reference value: 11.2 day). The class given is functional.
The subject of data set [5] is Plasmodium berghei. The data set is described as follows: Antimalarial activity against Plasmodium berghei ANKA infected in Swiss mouse assessed as parasitaemia at 50 mg/kg, ip administered once daily for 5 days measured on 14 days post infection by flow cytometry (reference value: 64.6%). The class given is functional. For orientation: A flow cytometer gives signals particle by particle.

Data set [6] deals with Plasmodium berghei. The experiment in a line: Antimalarial activity against Plasmodium berghei ANKA infected in Swiss mouse assessed as parasitaemia at 50 mg/kg, ip administered once daily for 5 days measured on 4 days post infection by flow cytometry (reference value: 17.1%). The class given is functional. In short, it runs like this:
(§1)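 Mice infected with P. berghei GFP ANKA strain were dosed intraperitoneally once daily for 5 consecutive days, at 50 mg/kg for test compounds or 10 mg/kg for chloroquine as the reference. Parasitemia was measured in surviving animals on days 4, 7, 11 and 14 post infection by flow cytometry, using 10 μL blood in 2000 μL PBS. Percent reduction was calculated against vehicle-treated infected controls.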

Data set [7] relates to Plasmodium berghei. The data set is described as follows: Antimalarial activity against Plasmodium berghei ANKA infected in Swiss mouse assessed as parasitaemia at 50 mg/kg, ip administered once daily for 5 days measured on 7 days post infection by flow cytometry (reference value: 19%). The class given is functional. In short, it runs like this: as §1
Data set [8] concerns Plasmodium berghei. The experiment in a line: Antimalarial activity against Plasmodium berghei ANKA infected in Swiss mouse assessed as parasitaemia at 50 mg/kg, ip administered once daily for 5 days measured on 11 days post infection by flow cytometry (reference value: 44%). The class given is functional. The procedure, abridged:
as §1

In data set [9] the test system is Plasmodium berghei. The experiment in a line: Antimalarial activity against Plasmodium berghei ANKA infected in Swiss mouse assessed as suppression of parasitaemia at 50 mg/kg, ip administered once daily for […] measured on 4 days post infection by flow cytometry relative to control. The class given is functional.
A short description of data set [10]: Toxicity in Swiss mouse infected with Plasmodium berghei ANKA assessed as change in body weight at 50 mg/kg, ip administered once daily for 5 days measured on 14 days post infection (reference value: 75%). The class given is organism-based. To be noted: in vivo, 336 h.
In data set [11] the test system is MRC5. The data set is described as follows: Cytotoxicity against human MRC5 cells after 24 hrs by resazurin dye based assay. The class given is cell-based. To be noted: MRC5, 24 h. In short, it runs like this: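 MRC-5 human lung fibroblasts were grown in DMEM with 10% heat-inactivated FCS at 37 °C, 5% CO2. Cells were seeded at 4 x 10^4 per well and allowed to recover for at least 24 h, then exposed for 24 h to a two-fold dilution series (128 to 0.5 µM final). Cells were PBS-washed and incubated with resazurin for 3 h, and fluorescence was read at 560/590 nm. Tamoxifen served as positive control.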
A general note: The colour change of resazurin is a common sign of viable cells or microbes.

For data set [12], the system named is Mycobacterium tuberculosis. The experiment in a line: Antitubercular activity against Mycobacterium tuberculosis H37Rv after 7 days by Resazurin microtitre assay. To be noted: 168 h. The class given is functional. The procedure, abridged:
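Resazurin microtiter assay with M. tuberculosis H37Rv in Middlebrook 7H9 + 10% OADC + 0.5% glycerol + 0.1% casitone. Two-fold dilutions, final 50 to 3.12 µM. Inoculum from LJ subculture at McFarland 1, diluted 1:10. 7 days at 37 °C, normal atmosphere, then resazurin overnight. MIC is the lowest concentration preventing the blue-to-pink change, read visually.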

The test system of data set [13] is Plasmodium falciparum. The data set is described as follows: Antiplasmodial activity against chloroquine-resistant Plasmodium falciparum K1 infected in human erythrocytes measured after 72 hrs Malstat/NBT reagent based assay. The class given is functional, organism-based. To be noted: K1, 72 h. In short, it runs like this: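 Infected human red blood cells (1% parasitaemia, 2% haematocrit) incubated 72 h with compound, then frozen at -20 °C. Growth read by Malstat: haemolysate with Malstat reagent 15 min RT, then NBT/PES 2 h RT in dark, absorbance at 655 nm. Chloroquine positive control. IC50 reported.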

In data set [14] the test system is Mycobacterium tuberculosis. The data set is described as follows: Antitubercular activity against Mycobacterium tuberculosis H37Rv ATCC 27294 after 1 to 2 weeks. The class given is functional.
A short description of data set [15]: Toxicity in Swiss mouse infected with Plasmodium berghei ANKA assessed as change in body weight at 10 mg/kg, ip administered once daily for 5 days measured on 11 days post infection (reference value: 81%). The following applies: in vivo, 264 h. The class given is organism-based.
The subject of data set [16] is Plasmodium berghei. The experiment in a line: Antimalarial activity against Plasmodium berghei ANKA infected in Swiss mouse assessed as suppression of parasitaemia at 10 mg/kg, ip administered once daily for 5 days measured on 4 days post infection by flow cytometry relative to control. The class given is functional. The procedure, abridged: as §1
Data set [17] is described as follows: Toxicity in Swiss mouse infected with Plasmodium berghei ANKA assessed as change in body weight at 10 mg/kg, ip administered once daily for 5 days measured on 7 days post infection (reference value: 89%). The class given is organism-based. To be noted: in vivo, 168 h.
Data set [18] is described as follows: Toxicity in Swiss mouse infected with Plasmodium berghei ANKA assessed as change in body weight at 10 mg/kg, ip administered once daily for 5 days measured on 4 days post infection (reference value: 100%). The class given is organism-based. To be noted: in vivo, 96 h.
Data set [19] relates to Plasmodium berghei. The experiment in a line: Antimalarial activity against Plasmodium berghei ANKA infected in Swiss mouse assessed as parasitaemia at 10 mg/kg, ip administered once daily for 5 days measured on 4 days post infection by flow cytometry (reference value: 17.1%). The class given is functional. The procedure, abridged: as §1
The subject of data set [20] is Plasmodium berghei. The experiment in a line: Antimalarial activity against Plasmodium berghei ANKA infected in Swiss mouse assessed as mean survival days at 10 mg/kg, ip administered once daily for 5 days (reference value: 11.2 day). The class given is functional.
Data set [21] relates to Plasmodium berghei. The data set is described as follows: Antimalarial activity against Plasmodium berghei ANKA infected in Swiss mouse assessed as parasitaemia at 10 mg/kg, ip administered once daily for 5 days measured on 11 days post infection by flow cytometry (reference value: 44%). The class given is functional. The procedure, abridged:
as §1

The subject of data set [22] is Plasmodium berghei. The data set is described as follows: Antimalarial activity against Plasmodium berghei ANKA infected in Swiss mouse assessed as parasitaemia at 10 mg/kg, ip administered once daily for 5 days measured on 7 days post infection by flow cytometry (reference value: 19%). The class given is functional. In short, it runs like this:
as §1

pIC50: −log10 of the molar value. In brackets after ≈: the same amount, converted by molar mass. A value given as a limit tells only on which side of the number the result lay.

`CC(C)OC(=O)OCOP(=O)(CCCC(=O)N(C)O)OCOC(=O)OC(C)C`: the Activity in [1] is given as 105%; in data set [2], 104%; in data set [3], 105%; in [5], 16.4%; in data set [6] it was 0.2%; in [7], 0.04%. For the same compound, the Activity in [8] is listed as 3.7%; in data set [9], 99%; in [10] it was 100%. Moreover, the MSD in data set [4] came to 15.3 days.
Usually pIC50 stands for the negative decadic logarithm of the IC50, by convention in mol/L. A lower pIC50 goes with a large IC50. As usually defined, the MIC is the lowest concentration found to suppress growth. As for `CCOC(=O)[C@@H](N)Cc1ccc(OP(=O)(CCCC(=O)N(C)O)Oc2ccc(C[C@H](N)C(=O)OCC)cc2)cc1`, the figures for the pIC50 in data set [11] and in data set [13] were under 4.19 and 6.64, respectively. The compound also showed an MIC in data set [12] of over 50 µM.
Taken in the same sequence, the figures for `CC(C)C[C@H](NP(=O)(CCCC(=O)N(C)O)N[C@@H](CC(C)C)C(=O)OC(C)C)C(=O)OC(C)C` were under 4.19, 5.30 and over 50 µM.
Taken in the same sequence, the figures for `CCOC(=O)[C@H](C)NP(=O)(CCCC(=O)N(C)O)N[C@@H](C)C(=O)OCC` were under 4.19, 5.30 and 20 µM (≈ 7.91 µg/mL).
Take `CCOC(=O)[C@H](CC(C)C)NP(=O)(CCCC(=O)N(C)O)N[C@@H](CC(C)C)C(=O)OCC`: the pIC50 in data set [11] was under 4.19; in data set [13] it was 5.41. Also, in data set [12], the MIC was determined as 50 µM (≈ 24 µg/mL).
Taken in the same sequence, the figures for `CC(C)C[C@H](NP(=O)(CCCC(=O)N(C)O)N[C@@H](CC(C)C)C(=O)OC1CCCCC1)C(=O)OC1CCCCC1` were 5.12, 5.34 and over 50 µM.
On the same counts, the results for `CCOC(=O)[C@@H]1CCCN1P(=O)(CCCC(=O)N(C)O)N1CCC[C@H]1C(=O)OCC` are under 4.19, 4.99 and over 50 µM.
As for `CCOC(=O)[C@H](C)NP(=O)(N[C@@H](C)C(=O)OCC)C(CCC(=O)N(C)O)c1ccc(Cl)c(Cl)c1` (stereo not given in full), the negative-log IC50 (pIC50) in data set [11] is under 4.19; in data set [13], under 4.44. This compound had an MIC in data set [12] of over 50 µM.
Regarding `CCOC(=O)[C@H](CCCCN)NP(=O)(CCCC(=O)N(C)O)N[C@@H](CCCCN)C(=O)OCC`, the Activity amounted to 67% in data set [1]; 99% in data set [2]; 79% in [3]; 17.1% in data set [6]; 30.1% in data set [7]; 34.7% in data set [8]. In addition, the Activity in data set [9] is on record as 0.6%. Further, the MSD in data set [4] was found to be 8.7 days. The pIC50 in data set [11] was under 4.19; in data set [13] it was 6.02. In data set [12], this compound returned an MIC of over 50 µM.
`CCOC(=O)[C@@H](NP(=O)(CCCC(=O)N(C)O)N[C@H](C(=O)OCC)[C@@H](C)CC)[C@@H](C)CC`: the pIC50 was under 4.19 in [11] and 5.70 in data set [13]. The compound also registered an MIC in data set [12] of over 50 µM.
On the same counts, the results for `CCOC(=O)[C@H](Cc1ccccc1)NP(=O)(CCCC(=O)N(C)O)N[C@@H](Cc1ccccc1)C(=O)OCC` are under 4.19, 5.33 and over 50 µM.
On the same counts, the results for `CCCCCOC(=O)[C@H](CC(C)C)NP(=O)(CCCC(=O)N(C)O)N[C@@H](CC(C)C)C(=O)OCCCCC` are 5.13, 5.63 and over 50 µM.
On the same counts, the results for `CC(C)C[C@H](NP(=O)(CCCC(=O)N(C)O)N[C@@H](CC(C)C)C(=O)OCc1ccccc1)C(=O)OCc1ccccc1` are 5.10, 5.69 and over 50 µM.
Turning to `CCOC(=O)[C@@H](NP(=O)(CCCC(=O)N(C)O)N[C@H](C(=O)OCC)C(C)C)C(C)C`, the pIC50 in [11] is under 4.19; in data set [13], 4.90. Moreover, in data set [12], the MIC is over 50 µM.
Taken in the same sequence, the figures for `COC(=O)[C@H](CC(C)C)NP(=O)(CCCC(=O)N(C)O)N[C@@H](CC(C)C)C(=O)OC` were under 4.19, 5.75 and over 50 µM.
For the compound `CCOC(=O)[C@H](Cc1ccc(OP(=O)(Oc2ccc(C[C@H](NC(C)=O)C(=O)OCC)cc2)C(CCC(=O)N(C)O)c2ccc(Cl)c(Cl)c2)cc1)NC(C)=O` (stereo not given in full), the pIC50 was 4.43 in data set [11] and under 4.39 in data set [13]. In data set [12], this compound gave an MIC of over 50 µM.
For `CCOC(=O)[C@H](Cc1ccc(OP(=O)(CCCC(=O)N(C)O)Oc2ccc(C[C@H](NC(C)=O)C(=O)OCC)cc2)cc1)NC(C)=O`, the Activity in data set [1] is given as 86%; in data set [2] it was 102%; in [3], 104%; in data set [5] it was 32.6%; in data set [6], 3%; in data set [7], 6.5%. The Activity came out at 29.2% in data set [8], 82% in [9] and 69% in data set [10]. In addition, in data set [4], the MSD worked out at 12.7 days. For the same compound, the pIC50 was under 4.19 in [11] and 6.51 in data set [13]. This compound yielded an MIC in data set [12] of over 50 µM.
In [14], `CC(=O)N(CCCP(=O)(OCOC(=O)OC(C)(C)C)OCOC(=O)OC(C)(C)C)OCc1ccc(-c2ccccc2)cc1` displayed an MIC of 5.3 to 21 µM (≈ 3.31 to 13.1 µg/mL).
Regarding `CCN(CC)CCCC(C)Nc1ccnc2cc(Cl)ccc12` (stereo not given) [CHLOROQUINE], the Activity stood at 101% in data set [15]; 98.6% in [16]; 101% in data set [17]; 99% in data set [18]; 0.2% in data set [19]; 11.9% in data set [21]. The Activity in data set [22] was found to be 0.6%. For the same compound, the MSD in [20] was determined as 14 days.

For the origin of these results see ChEMBL document CHEMBL4422657, “Amino acid based prodrugs of a fosmidomycin surrogate as antimalarial and antitubercular agents” (Bioorg Med Chem, 2019).
